Rows were chosen to be rich in hits. Some 3.7% of all compounds tested hit in one or more screens of this group.
HMGR II inh = blocks class II HMG-CoA reductase of Enterococcus faecalis | purified E. faecalis HMGR, NADPH absorbance 340 nm kinetic | inhibition, % at 10 µM | hit rate 0.41% among 190,000 | AID 1066;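 active means inhibition above a set limit, the median over all tested compounds plus 3 SD, cut at about 9.5% in these data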;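 further: enzyme runs in reverse so mevalonate oxidation gives rising NADPH absorbance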
RAM network inh = inhibitors of the yeast RAM network. S. cerevisiae dse1pr::URA3 reporter, 5-FOA growth OD615, 2 d; analog-sensitive cbk1-as2 kinase mutant strain. inhibition, % at 50 µM. hit rate 1.8% among 190,000;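 active means inhibition above a set limit, 3 SD over mean compound inhibition, cut at about 8.4% in these data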;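 further: inhibition rescues growth on 5-FOA so higher OD means more RAM inhibition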
BB579 growth dn = chemicals that inhibit yeast BB579 growth in restrictive medium (lifespan-shortening candidates); inhibition, % at 10 µM; hit rate 0.51% among 140,000; S. cerevisiae BB579 growth, OD615, 48 h; AID 804;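 active means inhibition above a set limit, 3 SD over the mean compound inhibition, cut at about 44% in these data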
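System: DeaD yeast strain BB579; buffer or medium: CSMM-D dextrose restrictive medium; technique: OD at 615 nm; schedule: 4 h cell preincubation, 48 h compound exposure, 30 °C humidified; doses: single 10 µM dose; controls: amphotericin B 10 µg/mL, positive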
INS promoter inh = TRM-6 insulin promoter activity inhibition | inhibition, % at 2 µM | hit rate 0.9% among 130,000 | TRM-6 cells (human fetal islet line), insulin promoter-eGFP reporter, imaging; reporter expression induced with tamoxifen;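 active means inhibition above the mean plus 3 SD, with well images judged a real hit on visual review, cut at about 60% in these data, passing the limit was not always enough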
Yeast life ext = extends the lifespan of yeast; S. cerevisiae growth with nicotinamide, OD615; deaD strain in restrictive glucose medium; inhibition of the nicotinamide effect, % at 10 µM; hit rate 0.68% among 130,000;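 active means inhibition above a set limit, placed 3 SD over the median of all compounds, cut at about 26% in these data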
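Assay system: engineered S. cerevisiae DeaD replicative-lifespan strain, galactose-grown log-phase cells; Buffer or medium: CSMM-D glucose medium, restrictive; Probe or stimulus: nicotinamide 1.5 mM; Compound: single dose 10 µM compound, 0.25% DMSO; Schedule: 4 h preincubation then 48 h treatment at 30 °C; Technique: OD615 measurement.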
RAM 5-FOA = restores 5-FOA growth of efflux-deficient yeast; shares compounds with RAM network inh; S. cerevisiae efflux-deficient reporter strain, 5-FOA growth OD615, 2 days; max inhibition, %; 1,200 tested, under 10 active; call rule not given here
Numbers stand for hits; – = inactive; ? = inconclusive; · = no result given.

SMILES | HMGR II inh | RAM network inh | BB579 growth dn | INS promoter inh | Yeast life ext | RAM 5-FOA
O=C(CSc1ccc(Cl)cc1)N1CCN(c2ccc([N+](=O)[O-])cc2Cl)CC1 | – | 14 | – | – | – | –
CCOC(=O)CSc1nc2ccccc2c(=O)n1CC1COc2ccccc2O1 (stereo not given) | – | – | – | · | – | ·
O=C(Cc1ccc([N+](=O)[O-])cc1)N1N=C(c2ccncc2)CC1(O)C(F)(F)F (stereo not given) | – | – | · | · | · | ·
CCCc1nn(C)c(C(=O)Nc2ccc(C)c(C)c2)c1Cl | – | 22 | – | – | – | –
O=C(CN(C(=O)CCC(=O)Nc1ccccn1)c1ccc2c(c1)OCCO2)NCCc1ccccc1 | – | 15 | – | · | · | –
O=C(Nc1nc2ccccc2n1CCN1CCOCC1)c1cn(-c2ccccc2)nc1-c1ccccc1 | – | 18 | – | · | 173 | –
COc1ccc(CNCCC2(Cc3ccccc3)CC(C)N(C)CC2C)cc1OC (stereo not given) | – | – | · | · | · | ·
CC1(C)CC(=O)C2=C(C1)N(c1ccccc1)C(=O)C2(O)C(F)(F)F (stereo not given) | – | – | – | – | – | ·
CCCc1ccc(OC(=O)c2ccc(O)cc2Cl)cc1 | – | – | · | – | · | ·
CCn1ncc(/C=N\NC(=O)Cc2ccc([N+](=O)[O-])cc2)c1C | – | – | – | – | – | ·
CCOC(=O)c1ccc(NC(=S)NC(=O)COc2ccccc2)cc1 | – | 11 | – | – | – | –
O=C(N/N=C/c1sc2ccccc2c1O)c1ccccc1 | – | – | – | – | – | ·
CCc1cccc(CC)c1NC(=S)N(CCN(C)C)C(C)c1cccnc1 (stereo not given) | – | – | · | – | · | ·
COC(=O)c1ccccc1NC(=O)c1cccc(COc2ccccc2Cl)c1 | – | 12 | – | – | – | –
COc1ccc(-c2c/c(=N\c3nc(-c4ccccc4)c(C)s3)c3ccccc3o2)cc1O | – | 11 | – | – | – | –
C=CCN1C(=O)C(Cc2cccc(C)c2)SC1=Nc1ccc(C(=O)O)cc1 (stereo not given) | – | 15 | – | – | – | –
O=C(O)CCCN1C(=O)/C(=C/c2cn(-c3ccccc3)nc2-c2cccs2)SC1=S | – | 12 | · | – | · | –
COc1ccc(-n2nnc3c(SCC(=O)OCc4ccccc4)ncnc32)cc1 | – | 14 | – | – | – | –
COCCNC(=S)N(CCc1c(C)[nH]c2ccc(F)cc12)Cc1cccs1 | – | 12 | · | – | · | –
O=C(COC(=O)c1ccc(O)cc1)NCCCc1ccccc1 | – | – | · | – | · | ·
CN(c1cccc(NC(=O)CN(c2ccc(F)cc2)S(C)(=O)=O)c1)S(C)(=O)=O | – | 13 | · | · | · | –
O=C(COC(=O)c1ccc(CSc2ccc(Cl)cc2)cc1)Nc1ccccc1 | – | 11 | – | · | – | –
Cc1cccc(NC(=O)/C(C#N)=C/c2ccc(Sc3ccccc3)o2)c1C | – | 14 | – | ? | – | –
COc1ccc(/C=N/N=C2/NC(=O)C(CC(=O)O)S2)cc1OS(=O)(=O)c1ccccc1 (stereo not given) | – | – | · | · | · | ·
Cc1ccc(C(=O)N/N=C/c2ccc3c(c2)OCO3)o1 | – | – | – | – | – | ·
SMILES | HMGR II inh | RAM network inh | BB579 growth dn | INS promoter inh | Yeast life ext | RAM 5-FOA
COc1ccc(CN(CCC(c2ccccc2)c2ccco2)C(=O)c2ccco2)cc1 (stereo not given) | – | 13 | – | – | – | –
S=C(NCC1CCCCC1)Nc1ccc(Oc2ccccc2)cc1 | – | 15 | 49 | – | – | –
CN(CCCNC(=O)CSc1cc(=O)n(C)c2cc(Cl)ccc12)Cc1ccccc1 | – | – | · | · | · | ·
COC(=O)c1ccc(C)c(NS(=O)(=O)c2ccc(C)c([N+](=O)[O-])c2)c1 | – | – | – | – | – | ·
CCCCN1C(=O)C2(NNc3ccccc3O2)c2ccccc21 (stereo not given) | – | 15 | – | – | – | –
CCN1C(=O)C(CC(=O)Nc2ccc(OC)cc2)N(CCc2ccc(F)cc2)C1=S (stereo not given) | – | 16 | · | · | · | –
COc1cc(NC(=O)c2ccc3c(c2)OCO3)c2ncccc2c1 | – | 12 | – | – | – | –
COC(=O)CCSCC(=O)N1N=C(c2ccc(Br)cc2)CC1c1cccc(OC)c1OC (stereo not given) | – | 13 | · | – | · | –
Cc1ccc(CSc2nc3ccccc3c(=O)n2Cc2ccco2)cc1 | – | 14 | – | – | · | –
CC(=O)Nc1ccc2nc(-c3ccco3)[nH]c2c1 | – | – | · | – | · | ·
CCOC(=O)C1(CCc2ccccc2)CCN(C(=O)CCn2cncn2)CC1 | – | – | · | · | · | ·
